The source made the active and inactive calls. No cut-off for these calls is given here.
How the values were obtained:
[1] = target: Cyclin-dependent kinase 1/cyclin B1 (Homo sapiens) (UniProt P06493+P14635); assay: Inhibition of recombinant human N-terminal GST/His6-tagged CDK1 (M1 to M297 residues)/Cyclin B1 (M1 to V433 residues) expressed in sf9 cells at 1 uM using RB-CTF as substrate by filter binding assay
In short: (§1)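 Single-point profiling at 1 μM in a 22-kinase panel, performed externally by ProQinase; activity read as residual percent of control.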

[2] = target: Fibroblast growth factor receptor 1 (Homo sapiens) (UniProt P11362); assay: Inhibition of human N-terminal GST/His6-tagged FGFR1 (G400 to R820 residues) expressed in baculovirus infected sf9 cells at 1 uM using Poly(Glu,Tyr)4:1 as substrate by filter binding assay; in short: as §1
[3] = target: Insulin-like growth factor 1 receptor (Homo sapiens, UniProt P08069); assay: Inhibition of IGF1R in human MCF7 cells assessed as reduction in Akt phosphorylation at Ser473 residue at 1 uM after 15 mins by immunoblot analysis; assay type: cell-based
In short: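 MCF7 exposed to 1 μM and harvested at 15 min, 30 min, 1, 4 and 6 h; lysates immunoblotted with p-Akt (S473) antibody.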

MCF7 = assay: Induction of apoptosis in human MCF7 cells at 0.5 uM after 24 hrs by Annexin V-FITC/propidium iodide staining based FACS analysis; assay type: functional, cell-based
In short: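 MCF7 grown 24 h in DMEM/10% FBS/1% PS, exposed 24 h, pelleted, stained with FITC-annexin V in HEPES binding buffer (pH 7.4, 1.8 mM CaCl2) 15 min dark at rt, then PI 10 min, analysed by flow cytometry; bortezomib positive control.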

HL-60(TB) = assay: Growth inhibition of human HL-60(TB) cells incubated for 48 hrs by sulforhodamine B assay; assay type: functional, cell-based
A549 = assay: Growth inhibition of human A549/ATCC cells incubated for 48 hrs by sulforhodamine B assay; assay type: functional, cell-based
NCI-H460 = assay: Growth inhibition of human NCI-H460 cells incubated for 48 hrs by sulforhodamine B assay; assay type: functional, cell-based
ACHN = assay: Growth inhibition of human ACHN cells incubated for 48 hrs by sulforhodamine B assay; assay type: functional, cell-based
PC-3 = assay: Growth inhibition of human PC3 cells incubated for 48 hrs by sulforhodamine B assay; assay type: functional, cell-based
DU-145 = assay: Growth inhibition of human DU145 cells incubated for 48 hrs by sulforhodamine B assay; assay type: functional, cell-based

## CN1CCN(CCO/N=C2/C(=C3/C(=O)Nc4ccccc43)Nc3ccccc32)CC1
[1]
  inhibition: inactive
[2]
  inhibition: inactive
[3]
  inhibition: Active
MCF7
  Activity: Active
HL-60(TB)
  growth inhibition (GI): Active
A549
  growth inhibition (GI): Active
NCI-H460
  growth inhibition (GI): Active
ACHN
  growth inhibition (GI): Active
PC-3
  growth inhibition (GI): Active
DU-145
  growth inhibition (GI): Active

— ChEMBL document CHEMBL4014343 (J Med Chem, 2017)
